Measured values from different studies.
Lines come from different studies, so protocols differ.
Target: Uncharacterized serine/threonine-protein kinase SBK3 (SBK3, Homo sapiens, UniProt P0C264)
One construct used (P0C264 1-359): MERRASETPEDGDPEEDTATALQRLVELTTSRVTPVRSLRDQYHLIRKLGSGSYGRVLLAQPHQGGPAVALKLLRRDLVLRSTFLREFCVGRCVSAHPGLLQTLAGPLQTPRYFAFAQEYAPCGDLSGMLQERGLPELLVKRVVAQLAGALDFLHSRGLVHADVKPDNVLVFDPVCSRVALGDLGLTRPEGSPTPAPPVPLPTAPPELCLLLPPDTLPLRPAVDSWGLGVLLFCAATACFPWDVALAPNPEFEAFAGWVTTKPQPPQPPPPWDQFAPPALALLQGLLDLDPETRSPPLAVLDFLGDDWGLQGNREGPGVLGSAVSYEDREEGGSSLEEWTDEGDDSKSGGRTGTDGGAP

| Compound | assay | setting | remaining binding |
| --- | --- | --- | --- |
| F[C@@H]1CCN(c2nccc(-c3cnn4ncccc34)n2)C1 | binding | 1 µM | 100% |
| O=C(c1ccc(Nc2ncc(Cl)c(-c3ccc(Cl)s3)n2)cc1)N1CCC(N2CCCC2)CC1 | binding, competition with immobilised ligand | 1 µM | 62% |
| N[C@@H]1CCN(c2nccc(-c3cnn4ncccc34)n2)C1 | binding | 1 µM | 100% |
| C[C@@H](c1ccc(-n2cnc3c(N)ncnc32)cc1)N1CCc2nn(C)c(Cc3ccccc3)c2C1=O | binding, competition with immobilised ligand | 0.1 µM | 99% |
| Cc1nc(Cc2cccc(C(F)(F)F)c2)sc1-c1ccc(C(N)=O)nc1 | cell-free assay, competition with immobilised ligand | 1 µM | 100% |
| C[C@@H]1CCN(c2nccc(-c3cnn4ncccc34)n2)C1 | binding | 1 µM | 99% |
| COc1cnc(Nc2cccc(S(N)(=O)=O)c2)nc1N1CCN(c2ccccc2)C(=O)C1 | binding, competition with immobilised ligand | 1 µM | 64% |
| c1cncc(-c2cccc(Nc3nccc(NC4CCCCC4)n3)c2)c1 | binding, competition with immobilised ligand | 10 µM | 33% |
| CC(=O)C1=C(C)N(c2cccc(C(F)(F)F)c2)C(=O)N[C@@H]1c1ccc(C#N)nc1 | cell-free assay, competition with immobilised ligand | 1 µM | 100% |
| O=C(NCCCN1CCOCC1)c1ccc(Nc2ncc(Cl)c(-c3ccc(Cl)s3)n2)cc1 | binding, competition with immobilised ligand | 1 µM | 79% |
| CN(C)c1nccc(-c2cnn3ncccc23)n1 | binding | 1 µM | 100% |
| C=CC(=O)N1CCC(C(=O)NCC(=O)N2CCN(c3nc(-c4cnc(N)nc4C(F)F)nc(N4CCOCC4)n3)CC2)CC1 | binding, competition with immobilised ligand | 1 µM | 87% |
| COCCOc1nc(-c2ccc(Cl)nc2)nc2c1CN(C(=O)c1ncn3ccccc13)CC2 | cell-free assay, competition with immobilised ligand | 0.1 µM | 100% |
| O=C(c1ccc(Nc2ncc(Cl)c(-c3cc4ccccc4s3)n2)cc1)N1CCC(N2CCCC2)CC1 | binding, competition with immobilised ligand | 1 µM | 86% |
| O=S(=O)(NC1CCC(c2cc(F)ccc2F)(S(=O)(=O)c2ccc(Cl)cc2)CC1)C(F)(F)F (centres unmarked) | cell-free assay, competition with immobilised ligand | 1 µM | 93% |
| Nc1ncc2c(n1)-c1c([nH]c3ccc(C#CC4CC4)cc13)CCCC2 | binding, competition with immobilised ligand | 1 µM | 100% |
| COc1ccc2c(c1)O[C@H](c1ccc(OC)c(OC)c1)C[C@@H]2NC(=O)C1(c2ccc3c(c2)OC(F)(F)O3)CC1 | cell-free assay, competition with immobilised ligand | 1 µM | 100% |
| c1cnn2ncc(-c3ccnc(N4CCC45COC5)n3)c2c1 | binding | 1 µM | 71% |
| O=C(N[C@H]1CCCCC/C=C\C2C[C@@]2(C(=O)O)NC(=O)[C@@H]2C[C@@H](Oc3ccncc3)CN2C1=O)OC1CCCC1 (some centres unmarked) | binding, competition with immobilised ligand | 1 µM | 79% |
| O=C(Nc1c[nH]nc1C(=O)NC1CCNCC1)c1cc(F)cc(F)c1 | binding, competition with immobilised ligand | 1 µM | 100% |
